Measurements as given in ChEMBL document CHEMBL4351001, “2-Aminoimidazole-based antagonists of the 5-HT6 receptor - A new concept in aminergic GPCR ligand design” (Eur J Med Chem, 2019).
Converted amounts (≈) assume the structure as drawn.

Columns and labels:
[1] = molecular target: T1, 5-hydroxytryptamine receptor 1A (Homo sapiens, UniProt P08908); test: Displacement of [3H]-8-OH-DPAT from human 5HT1A receptor expressed in HEK293 cells incubated for 1 hr by liquid scintillation counter method; type: cell-based
T1 sequence (P08908 whole entry): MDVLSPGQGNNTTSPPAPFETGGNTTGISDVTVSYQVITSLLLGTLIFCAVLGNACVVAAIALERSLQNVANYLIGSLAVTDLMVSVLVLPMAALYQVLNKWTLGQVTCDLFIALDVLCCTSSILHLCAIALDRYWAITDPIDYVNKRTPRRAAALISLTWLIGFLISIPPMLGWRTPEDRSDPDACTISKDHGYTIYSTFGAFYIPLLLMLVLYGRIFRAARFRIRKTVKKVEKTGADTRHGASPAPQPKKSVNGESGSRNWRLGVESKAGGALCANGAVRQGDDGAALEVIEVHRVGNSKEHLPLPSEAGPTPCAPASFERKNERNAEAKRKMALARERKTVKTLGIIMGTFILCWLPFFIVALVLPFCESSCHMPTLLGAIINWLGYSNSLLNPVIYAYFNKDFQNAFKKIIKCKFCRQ
Method in brief: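 HEK293 cells stably expressing human 5-HT1AR; membranes in 50 mM Tris–HCl, 0.1 mM EDTA, 4 mM MgCl2, 10 μM pargyline, 0.1% ascorbate; incubated 1 h at room temperature, then filtered. Nonspecific binding defined with 10 μM 5-HT.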

[2] = molecular target: 5-hydroxytryptamine receptor 2A (Homo sapiens, UniProt P28223); test: Displacement of [3H]ketanserin from human 5HT2A receptor expressed in CHOK1 cells incubated for 1 hr by liquid scintillation counter method; type: cell-based; conditions: read-out: Ki
Sequence of 5-hydroxytryptamine receptor 2A (P28223 whole entry): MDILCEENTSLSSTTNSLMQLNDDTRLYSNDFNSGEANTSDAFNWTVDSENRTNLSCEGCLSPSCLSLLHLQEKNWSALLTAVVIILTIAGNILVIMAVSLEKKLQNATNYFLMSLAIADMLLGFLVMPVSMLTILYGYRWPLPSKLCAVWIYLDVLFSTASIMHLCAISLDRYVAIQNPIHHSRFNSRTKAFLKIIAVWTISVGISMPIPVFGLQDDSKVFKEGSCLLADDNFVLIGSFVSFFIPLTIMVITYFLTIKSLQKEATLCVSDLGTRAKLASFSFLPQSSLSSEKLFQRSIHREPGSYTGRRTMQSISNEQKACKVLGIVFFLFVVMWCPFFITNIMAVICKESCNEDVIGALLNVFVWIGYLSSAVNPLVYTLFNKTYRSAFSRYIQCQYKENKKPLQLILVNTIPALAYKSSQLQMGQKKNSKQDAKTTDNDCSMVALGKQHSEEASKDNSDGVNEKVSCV

[3] = molecular target: D(2) dopamine receptor (Homo sapiens, UniProt P14416); test: Displacement of [3H]-methylspiperone from human D2 long receptor expressed in HEK293 cells measured after 1 hr by liquid scintillation counter method; type: cell-based
Sequence of D(2) dopamine receptor (P14416 whole entry): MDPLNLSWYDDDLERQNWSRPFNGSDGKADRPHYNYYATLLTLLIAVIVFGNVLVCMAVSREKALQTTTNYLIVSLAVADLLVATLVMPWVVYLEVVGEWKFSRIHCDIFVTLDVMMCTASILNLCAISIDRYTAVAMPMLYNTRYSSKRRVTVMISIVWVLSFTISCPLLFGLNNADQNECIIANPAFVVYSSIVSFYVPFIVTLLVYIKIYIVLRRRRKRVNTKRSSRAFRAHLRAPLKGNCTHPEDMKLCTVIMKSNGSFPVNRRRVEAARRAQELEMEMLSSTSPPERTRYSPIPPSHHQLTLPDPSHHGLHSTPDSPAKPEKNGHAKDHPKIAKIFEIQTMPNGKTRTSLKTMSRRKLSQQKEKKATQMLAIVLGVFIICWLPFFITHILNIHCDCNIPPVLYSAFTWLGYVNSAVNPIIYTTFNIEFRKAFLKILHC
Method in brief: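 HEK293 membranes stably expressing human D2L receptor, incubated 1 h at 37°C, then filtered and retained radioactivity counted; (+)-butaclamol 1 μM defines nonspecific binding. Tested in triplicate at 7–8 concentrations (10⁻¹¹–10⁻⁴ M); Ki via Cheng-Prusoff, averaged over at least two independent experiments.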

[4] = molecular target: T2, 5-hydroxytryptamine receptor 6 (Homo sapiens, UniProt P50406); test: Displacement of [3H]LSD from human 5HT6 receptor expressed in HEK293 cells measured after 1 hr by liquid scintillation counter method; type: cell-based
T2 sequence (P50406 whole entry): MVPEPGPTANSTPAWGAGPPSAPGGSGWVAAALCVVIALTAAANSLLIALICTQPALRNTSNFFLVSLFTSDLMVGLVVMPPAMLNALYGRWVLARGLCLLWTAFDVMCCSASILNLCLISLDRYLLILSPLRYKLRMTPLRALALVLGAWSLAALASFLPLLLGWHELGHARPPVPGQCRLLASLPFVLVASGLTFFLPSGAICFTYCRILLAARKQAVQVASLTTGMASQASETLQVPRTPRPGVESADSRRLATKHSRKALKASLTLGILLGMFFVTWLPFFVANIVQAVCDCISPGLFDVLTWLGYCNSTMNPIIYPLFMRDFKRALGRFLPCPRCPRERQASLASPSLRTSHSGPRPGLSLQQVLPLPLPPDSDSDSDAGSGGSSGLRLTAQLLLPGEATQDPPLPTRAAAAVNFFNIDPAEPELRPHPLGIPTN

[5] = molecular target: 5-hydroxytryptamine receptor 7 (Homo sapiens, UniProt P34969); test: Displacement of [3H]-5-CT from human 5HT7 receptor expressed in HEK293 cells measured after 1 hr by liquid scintillation counter method; type: cell-based
Sequence of 5-hydroxytryptamine receptor 7 (P34969 whole entry): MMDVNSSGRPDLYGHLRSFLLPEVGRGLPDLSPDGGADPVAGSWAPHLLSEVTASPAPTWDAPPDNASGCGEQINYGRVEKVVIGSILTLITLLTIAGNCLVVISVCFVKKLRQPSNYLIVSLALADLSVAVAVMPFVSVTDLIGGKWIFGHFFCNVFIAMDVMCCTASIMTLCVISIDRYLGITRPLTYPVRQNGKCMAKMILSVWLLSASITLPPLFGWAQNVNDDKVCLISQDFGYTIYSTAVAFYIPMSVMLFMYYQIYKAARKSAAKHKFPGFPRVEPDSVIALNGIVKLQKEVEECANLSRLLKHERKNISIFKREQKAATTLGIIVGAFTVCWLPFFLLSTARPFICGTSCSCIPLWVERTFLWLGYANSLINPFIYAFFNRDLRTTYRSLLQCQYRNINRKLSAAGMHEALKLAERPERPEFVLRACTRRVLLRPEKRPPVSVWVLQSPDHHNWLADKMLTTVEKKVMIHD

[6] = Solubility of compound in water; type: physicochemical
[7] = Stability of compound in rat liver microsomes; type: ADME, Microsome
Method in brief: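 Incubation in triplicate with rat liver microsomes at 37°C with NADP, G6P, G6P dehydrogenase and MgCl2. Verapamil and donepezil served as microsomal activity standards.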

[8] = in vitro; conditions: rat
[9] = in vitro; conditions: rat; remark: listed apart in the source
[10] = molecular target: T2, 5-hydroxytryptamine receptor 6; test: Antagonist activity at human 5HT6 receptor expressed in HEK293 cells assessed as inhibition of 5-CT induced cAMP production measured after 30 mins by TR-FRET assay; type: functional, cell-based
[11] = molecular target: T3, Alpha-1A adrenergic receptor (Rattus norvegicus) (UniProt P43140); test: Displacement of [3H] prazosin from rat alpha 1A adrenergic receptor at 10^-6 M measured after 60 mins by scintillation counter method relative to control
T3 sequence (whole entry): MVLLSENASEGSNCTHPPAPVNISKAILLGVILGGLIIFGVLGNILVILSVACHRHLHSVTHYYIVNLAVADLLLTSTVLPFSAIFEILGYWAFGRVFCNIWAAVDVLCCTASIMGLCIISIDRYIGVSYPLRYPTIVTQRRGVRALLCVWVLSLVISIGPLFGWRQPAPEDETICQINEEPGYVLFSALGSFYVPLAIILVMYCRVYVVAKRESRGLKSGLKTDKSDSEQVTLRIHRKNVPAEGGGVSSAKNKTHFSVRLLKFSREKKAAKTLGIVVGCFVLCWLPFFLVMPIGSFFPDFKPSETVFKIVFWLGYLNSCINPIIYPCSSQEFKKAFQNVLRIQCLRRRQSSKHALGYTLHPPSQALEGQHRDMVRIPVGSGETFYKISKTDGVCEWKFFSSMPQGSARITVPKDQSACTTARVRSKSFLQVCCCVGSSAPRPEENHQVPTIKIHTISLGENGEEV

[12] = molecular target: Histamine H1 receptor (Homo sapiens) (UniProt P35367); test: Displacement of [3H] pyrilamine from human recombinant H1 histamine receptor at 10^-6 M measured after 60 mins by scintillation counting method relative to control
Sequence of Histamine H1 receptor (Homo sapiens) (P35367 whole entry): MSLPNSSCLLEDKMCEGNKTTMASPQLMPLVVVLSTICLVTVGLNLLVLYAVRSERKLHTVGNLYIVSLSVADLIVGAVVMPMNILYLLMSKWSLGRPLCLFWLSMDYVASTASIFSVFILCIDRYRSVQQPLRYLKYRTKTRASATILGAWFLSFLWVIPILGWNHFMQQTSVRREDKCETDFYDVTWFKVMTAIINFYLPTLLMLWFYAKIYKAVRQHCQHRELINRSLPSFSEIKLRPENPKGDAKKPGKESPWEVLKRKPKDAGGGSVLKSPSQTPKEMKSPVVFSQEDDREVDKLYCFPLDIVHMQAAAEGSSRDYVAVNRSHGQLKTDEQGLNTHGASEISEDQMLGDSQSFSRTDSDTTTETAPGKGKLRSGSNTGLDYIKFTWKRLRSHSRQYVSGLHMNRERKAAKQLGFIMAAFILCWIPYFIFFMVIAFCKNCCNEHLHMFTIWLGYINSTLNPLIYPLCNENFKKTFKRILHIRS

[13] = molecular target: T4, Muscarinic acetylcholine receptor M1 (Homo sapiens) (UniProt P11229); test: Displacement of [3H] pirenzepine from human recombinant muscarinic M1 receptor at 10^-6 M measured after 60 mins by scintillation counter method relative to control
T4 sequence (whole entry): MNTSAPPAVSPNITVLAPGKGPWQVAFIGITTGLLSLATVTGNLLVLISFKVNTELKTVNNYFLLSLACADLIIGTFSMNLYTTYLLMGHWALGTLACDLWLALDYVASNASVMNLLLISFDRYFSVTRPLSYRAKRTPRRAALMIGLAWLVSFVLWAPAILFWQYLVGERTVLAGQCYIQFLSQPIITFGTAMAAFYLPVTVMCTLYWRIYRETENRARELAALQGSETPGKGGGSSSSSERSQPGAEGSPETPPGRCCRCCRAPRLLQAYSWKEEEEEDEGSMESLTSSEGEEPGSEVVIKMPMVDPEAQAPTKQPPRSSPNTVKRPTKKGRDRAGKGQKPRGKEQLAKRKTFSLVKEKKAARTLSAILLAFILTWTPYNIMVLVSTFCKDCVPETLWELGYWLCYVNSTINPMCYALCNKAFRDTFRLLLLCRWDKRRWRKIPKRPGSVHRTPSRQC

[14] = molecular target: T5, 5-hydroxytryptamine receptor 2C (Homo sapiens) (UniProt P28335); test: Displacement of [3H]mesulergine from human recombinant 5HT2C serotonin receptor at 10^-6M incubated for 120 mins by scintillation counter method relative to control
T5 sequence (whole entry): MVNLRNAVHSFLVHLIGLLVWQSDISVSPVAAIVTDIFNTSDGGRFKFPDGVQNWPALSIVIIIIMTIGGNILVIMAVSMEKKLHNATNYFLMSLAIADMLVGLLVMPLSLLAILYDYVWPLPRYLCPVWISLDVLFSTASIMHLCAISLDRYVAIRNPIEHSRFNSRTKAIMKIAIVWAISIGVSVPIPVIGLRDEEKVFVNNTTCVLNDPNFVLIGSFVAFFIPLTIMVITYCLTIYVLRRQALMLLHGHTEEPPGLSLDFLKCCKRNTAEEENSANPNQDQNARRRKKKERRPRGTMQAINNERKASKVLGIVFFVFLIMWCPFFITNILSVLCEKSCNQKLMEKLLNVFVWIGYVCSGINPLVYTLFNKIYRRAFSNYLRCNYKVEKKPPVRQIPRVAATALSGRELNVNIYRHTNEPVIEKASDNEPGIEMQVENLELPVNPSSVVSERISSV

[15] = molecular target: T6, Muscarinic acetylcholine receptor M5 (Homo sapiens) (UniProt P08912); test: Displacement of [3H]4-DAMP from human recombinant muscarinic M5 receptor at 10^-6 M measured after 60 mins by scintillation counter method relative to control
T6 sequence (whole entry): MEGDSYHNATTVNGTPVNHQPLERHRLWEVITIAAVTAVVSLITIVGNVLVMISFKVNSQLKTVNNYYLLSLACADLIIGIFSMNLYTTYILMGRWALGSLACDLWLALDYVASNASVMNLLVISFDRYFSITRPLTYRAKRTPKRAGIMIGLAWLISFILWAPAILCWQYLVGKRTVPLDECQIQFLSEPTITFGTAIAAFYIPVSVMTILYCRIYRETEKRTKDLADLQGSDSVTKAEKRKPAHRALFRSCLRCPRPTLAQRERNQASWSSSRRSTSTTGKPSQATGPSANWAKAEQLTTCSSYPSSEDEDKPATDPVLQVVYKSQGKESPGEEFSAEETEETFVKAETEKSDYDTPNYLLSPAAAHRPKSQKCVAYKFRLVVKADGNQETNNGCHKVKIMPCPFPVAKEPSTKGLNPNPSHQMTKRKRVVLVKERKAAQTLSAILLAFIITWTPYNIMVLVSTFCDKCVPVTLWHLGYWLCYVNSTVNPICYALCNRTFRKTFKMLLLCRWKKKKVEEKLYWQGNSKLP

[16] = molecular target: 5-hydroxytryptamine receptor 2B (Homo sapiens) (UniProt P41595); test: Displacement of [3H] mesulergine from human recombinant 5HT2B receptor at 10^-6 M measured after 60 mins by scintillation counting method relative to control
Sequence of 5-hydroxytryptamine receptor 2B (Homo sapiens) (P41595 whole entry): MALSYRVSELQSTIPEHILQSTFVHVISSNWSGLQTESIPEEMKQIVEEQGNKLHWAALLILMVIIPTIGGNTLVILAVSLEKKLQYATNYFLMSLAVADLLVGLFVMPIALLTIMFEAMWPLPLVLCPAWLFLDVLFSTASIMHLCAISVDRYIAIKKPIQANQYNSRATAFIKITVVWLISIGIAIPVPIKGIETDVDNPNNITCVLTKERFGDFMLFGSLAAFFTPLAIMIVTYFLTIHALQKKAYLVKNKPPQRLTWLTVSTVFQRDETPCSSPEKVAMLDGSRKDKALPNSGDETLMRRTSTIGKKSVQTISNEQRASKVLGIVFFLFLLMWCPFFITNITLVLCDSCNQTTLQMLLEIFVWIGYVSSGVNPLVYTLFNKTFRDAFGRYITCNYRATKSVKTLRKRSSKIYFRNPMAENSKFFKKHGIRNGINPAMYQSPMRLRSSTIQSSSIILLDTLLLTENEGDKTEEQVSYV

[17] = molecular target: 5-hydroxytryptamine receptor 2B (Homo sapiens) (UniProt P41595); test: Antagonist activity at human recombinant 5HT2B receptor expressed in CHOK1 cells at 10^-6 M measured after 30 mins by HTRF assay relative to control; type: cell-based; design: scale not given: the % may be the effect or the level left

Row | SMILES | Ki ([1]; read-out: Ki) | Ki [2] | Ki [3] | Ki [4] | Ki ([5]; read-out: Ki) | solubility ([6]; buffer) | Stability [7] | microsomal CLint ([8]; microsomes) | half-life ([9]; microsomes) | inhibition [11] | inhibition [14] | also measured
1 | CC(=O)Nc1nc(C)c(-c2cn(S(=O)(=O)c3ccccc3)c3ccccc23)[nH]1 [listing 1 of 2 here] | > 10000 nM | > 10000 nM | > 10000 nM | 25 nM | > 10000 nM | Insoluble | Stable | 7.3 µL/min/mg | 190 min | – | – | –
2 | COc1ccc2c(c1)c(-c1[nH]c(NCC(F)F)nc1C)cn2S(=O)(=O)c1ccccc1 | – | 1230 nM | 3980 nM | 21 nM | – | – | – | – | – | 4% | 28% | Ki ([1]; hek293): Not Active; Ki ([5]; hek293): Not Active; Kb [10]: 13 nM; inhibition [12]: 1%; inhibition [13]: -4%; solubility ([6]; water, read-out: solubility): 1000 to 10000 µg/mL (≈ 2.24 to 22.4 mM); microsomal CLint ([8]; liver microsomes): 39 µL/min/mg; half-life ([9]; liver microsomes): 36 min
3 | COc1ccc2c(c1)c(-c1[nH]c(NC(=O)Cc3ccccc3)nc1C)cn2S(=O)(=O)c1ccccc1 | – | > 10000 nM | > 10000 nM | 3 nM | > 10000 nM | Insoluble | – | – | – | – | – | –
4 | COc1ccc2c(c1)c(-c1c(C)nc(N)n1CC(F)F)cn2S(=O)(=O)c1ccccc1 | – | 3240 nM | 3800 nM | 157 nM | – | Insoluble | – | – | – | – | – | Ki ([1]; hek293): Not Active; Ki ([5]; hek293): Not Active
5 | O=S(=O)(c1ccccc1)n1cc(-c2c[n+]3cccnc3[nH]2)c2ccccc21.[Br-] | > 10000 nM | > 10000 nM | – | 50 nM | > 10000 nM | Soluble | Unstable | 230 µL/min/mg | 6 min | – | – | –
6 | Cc1nc(N)[nH]c1-c1cn(S(=O)(=O)c2ccccc2)c2ccccc12 | > 10000 nM | 100 nM | – | – | – | – | – | – | – | 12.2% | 71.6% | inhibition [13]: 3.8%; inhibition [15]: 7.6%; inhibition [16]: 4.5%
7 | CCC(=O)Nc1nc(C)c(-c2cn(S(=O)(=O)c3ccccc3)c3ccc(OC)cc23)[nH]1 | – | – | > 10000 nM | 14 nM | > 10000 nM | Insoluble | Stable | 17.1 µL/min/mg | 81 min | – | – | –
8 | COc1ccc2c(c1)c(-c1cnc(N)[nH]1)cn2S(=O)(=O)c1ccccc1 | > 10000 nM | 794 nM | – | – | – | – | – | – | – | 33.1% | 82% | inhibition [13]: 6.7%; inhibition [15]: 5.6%; inhibition [16]: 1.7%
9 | COc1ccc2c(c1)c(-c1[nH]c(NCCc3ccccc3)nc1C)cn2S(=O)(=O)c1ccccc1 | – | 1910 nM | 2140 nM | 83 nM | – | Insoluble | – | – | – | – | – | Ki ([1]; hek293): Not Active; Ki ([5]; hek293): Not Active
10 | Cc1nc(N)[nH]c1-c1ccc2ccn(S(=O)(=O)c3ccccc3)c2c1.Cl | > 10000 nM | 1170 nM | 708 nM | 4 nM | 776 nM | Soluble | Unstable | 104 µL/min/mg | 13 min | – | – | –
11 | CC(=O)Nc1nc(C)c(-c2ccc3ccn(S(=O)(=O)c4ccccc4)c3c2)[nH]1 | – | > 10000 nM | – | – | – | – | – | – | – | -4.2% | – | inhibition [12]: -1.9%
12 | CC(=O)Nc1nc(C)c(-c2cn(S(=O)(=O)c3ccccc3)c3ccccc23)[nH]1 [listing 2 of 2 here] | – | – | – | – | – | – | – | – | – | -1.5% | 22.4% | Kb [10]: 1.3 nM; inhibition [12]: -5.9%; Activity [17]: -1.9%
